According to ChEMBL document CHEMBL1159061, “Synthesis and biological properties of iron chelators based on a bis-2-(2-hydroxy-phenyl)-thiazole-4-carboxamide or -thiocarboxamide (BHPTC) scaffold” (Bioorg Med Chem, 2010):
Active and inactive are the calls of the source. The calls are words filed in the database; no cut-off is given here.

Test system: HepaRG
Assay: Cytotoxicity against human HepaRG cells assessed as increase in extracellular LDH release at >100 uM after 72 hrs in presence of iron(3)
Assay type: functional, cell-based
Conditions: not given

Compound | Activity
COC(=O)c1ccc(O)c(-c2nc(C(=O)NCCOCCOCCNC(=O)c3csc(-c4cc(C(=O)OC)ccc4O)n3)cs2)c1 | Active

Test system: SK-OV-3
Assay: Antiproliferative activity against human SKOV3 cells at 1 uM after 72 hrs by MTS assay
Assay type: functional
Conditions: SK-OV-3, 72 h
Summary of the method: (§1)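 Cells grown under 5% CO2: KB and HepG2 in DMEM with 10% FCS, penicillin, streptomycin and fungizone; HCT116, HT29, HCT15, MCF7, MCF7R, SK-OV3, PC-3, A549, HL60, K562 and SF268 in RPMI. Cells were plated in 96-well plates and dosed 24 h later from DMSO stocks (controls 1% DMSO final). After 72 h, MTS was added for 3 h at 37 °C and absorbance read at 490 nm. Inhibition = (1 − OD treated/OD control)×100, in triplicate.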

Compound | inhibition at 1 µM [%]
COC(=O)c1ccc(O)c(-c2nc(C(=O)NCCOCCOCCNC(=O)c3csc(-c4cc(C(=O)OC)ccc4O)n3)cs2)c1 | 10

Test system: HepG2
Assay: Antiproliferative activity against human HepG2 cells at 10 uM after 72 hrs by MTS assay
Assay type: functional
Conditions: HepG2, 72 h
Summary of the method: as §1

Compound | inhibition at 10 µM [%]
COC(=O)c1ccc(O)c(-c2nc(C(=O)NCCOCCOCCNC(=O)c3csc(-c4cc(C(=O)OC)ccc4O)n3)cs2)c1 | 26

Test system: Hepatocyte
Assay: Cytoprotective activity in human hepatocytes assessed as inhibition of FeNTA-induced increase in extracellular LDH activity relative to control
Assay type: functional
Parameters: scale not given: the % may be the effect or the level left
Conditions: not given

Compound | Activity [%]
COC(=O)c1ccc(O)c(-c2nc(C(=O)NCCOCCOCCNC(=O)c3csc(-c4cc(C(=O)OC)ccc4O)n3)cs2)c1 | 148

Test system: A549
Assay: Antiproliferative activity against human A549 cells at 1 uM after 72 hrs by MTS assay
Assay type: functional
Conditions: A549, 72 h
Summary of the method: as §1

Compound | inhibition at 1 µM [%]
COC(=O)c1ccc(O)c(-c2nc(C(=O)NCCOCCOCCNC(=O)c3csc(-c4cc(C(=O)OC)ccc4O)n3)cs2)c1 | 0

Test system: PC-3
Assay: Antiproliferative activity against human PC3 cells at 1 uM after 72 hrs by MTS assay
Assay type: functional
Conditions: PC-3, 72 h
Summary of the method: as §1

Compound | inhibition at 1 µM [%]
COC(=O)c1ccc(O)c(-c2nc(C(=O)NCCOCCOCCNC(=O)c3csc(-c4cc(C(=O)OC)ccc4O)n3)cs2)c1 | 8

Test system: K562
Assay: Antiproliferative activity against human K562 cells at 1 uM after 72 hrs by MTS assay
Assay type: functional
Conditions: K562, 72 h
Summary of the method: as §1

Compound | inhibition at 1 µM [%]
COC(=O)c1ccc(O)c(-c2nc(C(=O)NCCOCCOCCNC(=O)c3csc(-c4cc(C(=O)OC)ccc4O)n3)cs2)c1 | 2

Test system: SK-OV-3
Assay: Antiproliferative activity against human SKOV3 cells at 10 uM after 72 hrs by MTS assay
Assay type: functional
Conditions: SK-OV-3, 72 h
Summary of the method: as §1

Compound | inhibition at 10 µM [%]
COC(=O)c1ccc(O)c(-c2nc(C(=O)NCCOCCOCCNC(=O)c3csc(-c4cc(C(=O)OC)ccc4O)n3)cs2)c1 | 22

Test system: A549
Assay: Antiproliferative activity against human A549 cells at 10 uM after 72 hrs by MTS assay
Assay type: functional
Conditions: A549, 72 h
Summary of the method: as §1

Compound | inhibition at 10 µM [%]
COC(=O)c1ccc(O)c(-c2nc(C(=O)NCCOCCOCCNC(=O)c3csc(-c4cc(C(=O)OC)ccc4O)n3)cs2)c1 | 11

Test system: SF-268
Assay: Antiproliferative activity against human SF268 cells at 10 uM after 72 hrs by MTS assay
Assay type: functional
Conditions: SF-268, 72 h
Summary of the method: as §1

Compound | inhibition at 10 µM [%]
COC(=O)c1ccc(O)c(-c2nc(C(=O)NCCOCCOCCNC(=O)c3csc(-c4cc(C(=O)OC)ccc4O)n3)cs2)c1 | 19

Test system: SF-268
Assay: Antiproliferative activity against human SF268 cells at 1 uM after 72 hrs by MTS assay
Assay type: functional
Conditions: SF-268, 72 h
Summary of the method: as §1

Compound | inhibition at 1 µM [%]
COC(=O)c1ccc(O)c(-c2nc(C(=O)NCCOCCOCCNC(=O)c3csc(-c4cc(C(=O)OC)ccc4O)n3)cs2)c1 | 0

Test system: HCT-15
Assay: Antiproliferative activity against human HCT15 cells at 10 uM after 72 hrs by MTS assay
Assay type: functional
Conditions: HCT-15, 72 h
Summary of the method: as §1

Compound | inhibition at 10 µM [%]
COC(=O)c1ccc(O)c(-c2nc(C(=O)NCCOCCOCCNC(=O)c3csc(-c4cc(C(=O)OC)ccc4O)n3)cs2)c1 | 14

Test system: KB
Assay: Antiproliferative activity against human KB cells at 10 uM after 72 hrs by MTS assay
Assay type: functional
Conditions: not given
Summary of the method: as §1

Compound | inhibition at 10 µM [%]
COC(=O)c1ccc(O)c(-c2nc(C(=O)NCCOCCOCCNC(=O)c3csc(-c4cc(C(=O)OC)ccc4O)n3)cs2)c1 | 28

Test system: HL-60
Assay: Antiproliferative activity against human HL60 cells at 1 uM after 72 hrs by MTS assay
Assay type: functional
Conditions: HL-60, 72 h
Summary of the method: as §1

Compound | inhibition at 1 µM [%]
COC(=O)c1ccc(O)c(-c2nc(C(=O)NCCOCCOCCNC(=O)c3csc(-c4cc(C(=O)OC)ccc4O)n3)cs2)c1 | 0

Test system: HepG2
Assay: Antiproliferative activity against human HepG2 cells at 1 uM after 72 hrs by MTS assay
Assay type: functional
Conditions: HepG2, 72 h
Summary of the method: as §1

Compound | inhibition at 1 µM [%]
COC(=O)c1ccc(O)c(-c2nc(C(=O)NCCOCCOCCNC(=O)c3csc(-c4cc(C(=O)OC)ccc4O)n3)cs2)c1 | 0

Test system: HL-60
Assay: Antiproliferative activity against human HL60 cells at 10 uM after 72 hrs by MTS assay
Assay type: functional
Conditions: HL-60, 72 h
Summary of the method: as §1

Compound | inhibition at 10 µM [%]
COC(=O)c1ccc(O)c(-c2nc(C(=O)NCCOCCOCCNC(=O)c3csc(-c4cc(C(=O)OC)ccc4O)n3)cs2)c1 | 0

Test system: MCF7
Assay: Antiproliferative activity against doxorubicin-resistant human MCF7 cells at 10 uM after 72 hrs by MTS assay
Assay type: functional
Conditions: MCF7, 72 h
Summary of the method: as §1

Compound | inhibition at 10 µM [%]
COC(=O)c1ccc(O)c(-c2nc(C(=O)NCCOCCOCCNC(=O)c3csc(-c4cc(C(=O)OC)ccc4O)n3)cs2)c1 | 19

Test system: HCT-15
Assay: Antiproliferative activity against human HCT15 cells at 1 uM after 72 hrs by MTS assay
Assay type: functional
Conditions: HCT-15, 72 h
Summary of the method: as §1

Compound | inhibition at 1 µM [%]
COC(=O)c1ccc(O)c(-c2nc(C(=O)NCCOCCOCCNC(=O)c3csc(-c4cc(C(=O)OC)ccc4O)n3)cs2)c1 | 11

Test system: MCF7
Assay: Antiproliferative activity against human MCF7 cells at 1 uM after 72 hrs by MTS assay
Assay type: functional
Conditions: MCF7, 72 h
Summary of the method: as §1

Compound | inhibition at 1 µM [%]
COC(=O)c1ccc(O)c(-c2nc(C(=O)NCCOCCOCCNC(=O)c3csc(-c4cc(C(=O)OC)ccc4O)n3)cs2)c1 | 0

Test system: HT-29
Assay: Antiproliferative activity against human HT-29 cells at 1 uM after 72 hrs by MTS assay
Assay type: functional
Conditions: HT-29, 72 h
Summary of the method: as §1

Compound | inhibition at 1 µM [%]
COC(=O)c1ccc(O)c(-c2nc(C(=O)NCCOCCOCCNC(=O)c3csc(-c4cc(C(=O)OC)ccc4O)n3)cs2)c1 | 0

Test system: not listed separately
Assay: Induction of iron chelating activity by calcein fluorescence assay
Assay type: physicochemical
Conditions: not given
Summary of the method: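 Cell-free calcein assay in 20 mM HEPES, 150 mM NaCl, pH 7.3, at 20 °C with orbital stirring. Calcein was quenched with iron(III) for 6 h to maximal quenching. Fluorescence recovery (ex 485/em 520 nm) was followed for 1 h at various chelator concentrations, and the initial dequenching rate was derived from the kinetics. Three independent experiments.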

Compound | IC50 [µM]
COC(=O)c1ccc(O)c(-c2nc(C(=O)NCCOCCOCCNC(=O)c3csc(-c4cc(C(=O)OC)ccc4O)n3)cs2)c1 | 1

Test system: K562
Assay: Antiproliferative activity against human K562 cells at 10 uM after 72 hrs by MTS assay
Assay type: functional
Conditions: K562, 72 h
Summary of the method: as §1

Compound | inhibition at 10 µM [%]
COC(=O)c1ccc(O)c(-c2nc(C(=O)NCCOCCOCCNC(=O)c3csc(-c4cc(C(=O)OC)ccc4O)n3)cs2)c1 | 10

Test system: HCT-116
Assay: Antiproliferative activity against human HCT116 cells at 10 uM after 72 hrs by MTS assay
Assay type: functional
Conditions: HCT-116, 72 h
Summary of the method: as §1

Compound | inhibition at 10 µM [%]
COC(=O)c1ccc(O)c(-c2nc(C(=O)NCCOCCOCCNC(=O)c3csc(-c4cc(C(=O)OC)ccc4O)n3)cs2)c1 | 13

Test system: HCT-116
Assay: Antiproliferative activity against human HCT116 cells at 1 uM after 72 hrs by MTS assay
Assay type: functional
Conditions: HCT-116, 72 h
Summary of the method: as §1

Compound | inhibition at 1 µM [%]
COC(=O)c1ccc(O)c(-c2nc(C(=O)NCCOCCOCCNC(=O)c3csc(-c4cc(C(=O)OC)ccc4O)n3)cs2)c1 | 0

Test system: HT-29
Assay: Antiproliferative activity against human HT-29 cells at 10 uM after 72 hrs by MTS assay
Assay type: functional
Conditions: HT-29, 72 h
Summary of the method: as §1

Compound | inhibition at 10 µM [%]
COC(=O)c1ccc(O)c(-c2nc(C(=O)NCCOCCOCCNC(=O)c3csc(-c4cc(C(=O)OC)ccc4O)n3)cs2)c1 | 4

Test system: MCF7
Assay: Antiproliferative activity against doxorubicin-resistant human MCF7 cells at 1 uM after 72 hrs by MTS assay
Assay type: functional
Conditions: MCF7, 72 h
Summary of the method: as §1

Compound | inhibition at 1 µM [%]
COC(=O)c1ccc(O)c(-c2nc(C(=O)NCCOCCOCCNC(=O)c3csc(-c4cc(C(=O)OC)ccc4O)n3)cs2)c1 | 0

Test system: not listed separately
Assay: Antiproliferative activity against human HepaRG cells after 72 hrs by MTT assay
Assay type: functional, cell-based
Conditions: not given
Summary of the method: (§2)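 Proliferating HepaRG cells at day 4 (seeded at 2.5×10⁴/cm² in William's E, 10% FCS, insulin, glutamine, hydrocortisone) were exposed for 72 h to a concentration series, with or without added iron(III) as each line states. Viability was read by MTT (0.5 mg/L as printed) for 3 h in serum-free medium, DMSO-solubilized formazan at 535 nm, expressed as % of control SDH activity.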

Compound | IC50 [µM]
COC(=O)c1ccc(O)c(-c2nc(C(=O)NCCOCCOCCNC(=O)c3csc(-c4cc(C(=O)OC)ccc4O)n3)cs2)c1 | 64

Test system: MCF7
Assay: Antiproliferative activity against human MCF7 cells at 10 uM after 72 hrs by MTS assay
Assay type: functional
Conditions: MCF7, 72 h
Summary of the method: as §1

Compound | inhibition at 10 µM [%]
COC(=O)c1ccc(O)c(-c2nc(C(=O)NCCOCCOCCNC(=O)c3csc(-c4cc(C(=O)OC)ccc4O)n3)cs2)c1 | 4

Test system: KB
Assay: Antiproliferative activity against human KB cells at 1 uM after 72 hrs by MTS assay
Assay type: functional
Conditions: not given
Summary of the method: as §1

Compound | inhibition at 1 µM [%]
COC(=O)c1ccc(O)c(-c2nc(C(=O)NCCOCCOCCNC(=O)c3csc(-c4cc(C(=O)OC)ccc4O)n3)cs2)c1 | 0

Test system: not listed separately
Assay: Antiproliferative activity against human HepaRG cells after 72 hrs by MTT assay in presence of iron(3)
Assay type: functional, cell-based
Conditions: not given
Summary of the method: as §2

Compound | IC50 [µM]
COC(=O)c1ccc(O)c(-c2nc(C(=O)NCCOCCOCCNC(=O)c3csc(-c4cc(C(=O)OC)ccc4O)n3)cs2)c1 | 78

Test system: PC-3
Assay: Antiproliferative activity against human PC3 cells at 10 uM after 72 hrs by MTS assay
Assay type: functional
Conditions: PC-3, 72 h
Summary of the method: as §1

Compound | inhibition at 10 µM [%]
COC(=O)c1ccc(O)c(-c2nc(C(=O)NCCOCCOCCNC(=O)c3csc(-c4cc(C(=O)OC)ccc4O)n3)cs2)c1 | 37
